Assay results taken from ChEMBL document CHEMBL2169835, “Flavonoid dimers as novel, potent antileishmanial agents” (J Med Chem, 2012).

Key:
Leishmania donovani [1] = assay: Selectivity ratio of IC50 for compound-resistant Leishmania donovani AG83PentR50 promastigote to IC50 for wild-type Leishmania donovani AG83 promastigote; format: functional
[2] = Therapeutic index, ratio of IC50 for mouse Peritoneal macrophages to IC50 for SSG-resistant Leishmania donovani 39 amastigote infected in mouse peritoneal macrophages; settings: read-out: Ratio IC50
[3] = Therapeutic index, ratio of IC50 for mouse Peritoneal macrophages to IC50 for SSG-resistant Leishmania donovani 39 promastigote; settings: read-out: Ratio IC50
In short: (§1)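 Index is PEM cytotoxicity IC50 over promastigote IC50. For PEM, cells were seeded at 2 × 10^4 per well in supplemented DMEM, given graded doses for 72 h at 37 °C, 5% CO2, and read by MTS survival.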

[4] = Therapeutic index, ratio of IC50 for mouse Peritoneal macrophages to IC50 for pentamidine-resistant Leishmania donovani AG83PentR50 promastigote; settings: read-out: Ratio IC50; in short: as §1
[5] = Therapeutic index, ratio of IC50 for mouse PEM cells to IC50 for wild-type Leishmania donovani AG83 promastigote; format: cell-based; settings: read-out: Ratio IC50; in short: as §1
[6] = Cytotoxicity against mouse Peritoneal macrophages cells after 72 hrs by MTS assay; format: cell-based; settings: Peritoneal macrophage cell
In short: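 Primary mouse peritoneal elicited macrophages were seeded at 2 × 10^4 cells per well in DMEM with 10% heat-inactivated FBS. They were exposed to graded doses for 72 h at 37 °C in 5% CO2. Survival was read by MTS/PMS tetrazolium reduction (OD 490 nm) relative to untreated control. The IC50 was the concentration halving OD. Results are mean ± SEM of 1–4 independent experiments.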

RAW264.7 = assay: Cytotoxicity against mouse RAW264.7 cells after 72 hrs by MTS assay; format: cell-based; settings: RAW264.7, 72 h
In short: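 RAW 264.7 murine macrophage line was plated at 1 × 10^4 cells per well in supplemented DMEM. Cells received a graded compound series for 72 h at 37 °C, 5% CO2, with a maximum of 1% DMSO. Viability was measured by MTS with PMS coupling at OD 490 nm, as percent of untreated control. The IC50 was the concentration reducing OD by half, given as mean ± SEM, N = 1–4.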

Leishmania donovani [7] = assay: Antimicrobial activity against SSG-resistant Leishmania donovani 39 amastigote infected in mouse peritoneal macrophages assessed as inhibition of parasite growth after 72 hrs by Giemsa staining method; format: functional, organism-based; settings: Leishmania donovani, 39, 72 h
In short: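 Mouse peritoneal elicited macrophages were seeded on coverslips at 1 × 10^5 cells per well in DMEM with 10% heat-inactivated FBS and left to attach overnight. They were infected overnight with late-log Ld39 promastigotes (parasite:macrophage 20:1) at 37 °C, 5% CO2, then washed. Compounds were applied for 72 h at 37 °C. Giemsa-stained amastigotes per 100 macrophages gave IC50; N = 1−3.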

Leishmania donovani [8] = assay: Antimicrobial activity against pentamidine-resistant Leishmania donovani AG83PentR50 promastigote assessed as inhibition of parasite growth after 72 hrs by MTS assay; format: functional, organism-based; settings: AG83PentR50, 72 h
In short: (§2)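 Promastigotes were grown in Schneider's medium pH 6.9 with 10% heat-inactivated FBS at 27 °C, seeded at 1 × 10^5 per well, and exposed to serial concentrations for 72 h at 27 °C. Compounds were in DMSO (≤1% final) or water. MTS:PMS (20:1) was added for 4 h, then OD490 was read. Survival was % of untreated control; IC50 = concentration halving OD; N = 1−4.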

Leishmania donovani [9] = assay: Antimicrobial activity against SSG-resistant Leishmania donovani 39 promastigote assessed as inhibition of parasite growth after 72 hrs by MTS assay; format: functional, organism-based; settings: Leishmania donovani, 39, 72 h; in short: as §2
Leishmania donovani [10] = assay: Antimicrobial activity against wild-type Leishmania donovani AG83 promastigote assessed as inhibition of parasite growth after 72 hrs by MTS assay; format: functional, organism-based; settings: AG83, 72 h
In short: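 Promastigotes were grown in Schneider's medium pH 6.9 with 10% heat-inactivated FBS at 27 °C, seeded at 1 × 10^5 per well, and exposed to serial concentrations for 72 h at 27 °C. Compounds were in DMSO (≤1% final) or water. MTS:PMS (20:1) was added for 4 h, then OD490 was read.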

Leishmania donovani [11] = assay: Selectivity ratio of IC50 for Leishmania donovani promastigote to IC50 for SSG-resistant Leishmania donovani 39 amastigote infected in mouse peritoneal macrophages; format: functional
Leishmania donovani [12] = assay: Antimicrobial activity against axenically grown Leishmania donovani amastigotes; format: functional, organism-based
[13] = Therapeutic index, ratio of IC50 for rat L6 cells to IC50 for Leishmania donovani; format: cell-based; settings: L6 cells (cytotoxicity) versus Leishmania donovani, read-out: Ratio IC50
L6 = assay: Cytotoxicity against rat L6 cells; format: cell-based

## N=C(N)c1ccc(OCCCCCOc2ccc(C(=N)N)cc2)cc1 [PENTAMIDINE]
Leishmania donovani [1]
  Ratio IC50: 3.9
[2]
  selectivity ratio: < 1
[3]
  selectivity ratio: 5.7
[4]
  selectivity ratio: 0.6
[5]
  selectivity ratio: 2.2
[6]
  IC50: 30.4 µM
RAW264.7
  IC50: 30 µM
Leishmania donovani [7]
  IC50: > 30 µM
Leishmania donovani [8]
  IC50: 54.8 µM
Leishmania donovani [9]
  IC50: 5.3 µM
Leishmania donovani [10]
  IC50: 13.9 µM

## O=c1cc(-c2ccc(O)c(O)c2)oc2cc(O)cc(O)c12 [LUTEOLIN]
Leishmania donovani [11]
  Ratio IC50: 12
[2]
  selectivity ratio: 10.1
[3]
  selectivity ratio: 0.9
[4]
  selectivity ratio: 0.9
[5]
  selectivity ratio: 0.7
[6]
  IC50: 77.7 µM
RAW264.7
  IC50: 43.2 µM
Leishmania donovani [7]
  IC50: 7.7 µM
Leishmania donovani [8]
  IC50: 90.9 µM
Leishmania donovani [9]
  IC50: 89 µM
Leishmania donovani [10]
  IC50: 114 µM

## O=c1cc(-c2ccc(OCCOCCN(CCOCCOc3ccc(-c4cc(=O)c5ccccc5o4)cc3)Cc3cccnc3)cc2)oc2ccccc12
[2]
  selectivity ratio: 13.8
[6]
  IC50: 33.1 µM
Leishmania donovani [7]
  IC50: 2.4 µM
Leishmania donovani [9]
  IC50: 0.98 µM
Leishmania donovani [10]
  IC50: 0.56 µM

## NC[C@@H]1O[C@H](O[C@H]2[C@@H](O)[C@H](O[C@@H]3[C@@H](O)[C@H](N)C[C@H](N)[C@H]3O[C@H]3O[C@H](CO)[C@@H](O)[C@H](O)[C@H]3N)O[C@@H]2CO)[C@H](N)[C@@H](O)[C@@H]1O [PAROMOMYCIN]
[2]
  selectivity ratio: > 2.4
[3]
  selectivity ratio: > 4.1
[4]
  selectivity ratio: > 1.2
[5]
  selectivity ratio: > 1.6
[6]
  IC50: > 100 µM
RAW264.7
  IC50: > 100 µM
Leishmania donovani [7]
  IC50: 41 µM
Leishmania donovani [8]
  IC50: 85.5 µM
Leishmania donovani [9]
  IC50: 24.5 µM
Leishmania donovani [10]
  IC50: 62.6 µM

## O=c1cc(-c2cccc(OCCOCCN(CCOCCOc3cccc(-c4cc(=O)c5ccccc5o4)c3)Cc3ccncc3)c2)oc2ccccc12
[2]
  selectivity ratio: > 21.7
[6]
  IC50: > 50 µM
Leishmania donovani [7]
  IC50: 2.3 µM
Leishmania donovani [9]
  IC50: 0.44 µM
Leishmania donovani [10]
  IC50: 0.19 µM

## COc1cc(-c2cc(=O)c3ccccc3o2)ccc1OCCOCCN(CCOCCOc1ccc(-c2cc(=O)c3ccccc3o2)cc1OC)Cc1ccncc1
[6]
  IC50: 2.7 µM
Leishmania donovani [9]
  IC50: 0.69 µM
Leishmania donovani [10]
  IC50: 0.63 µM

## O=c1cc(-c2ccc(OCCOCCN(CCOCCOc3ccc(-c4cc(=O)c5ccccc5o4)cc3)Cc3ccccn3)cc2)oc2ccccc12
[2]
  selectivity ratio: > 8
[6]
  IC50: > 33 µM
RAW264.7
  IC50: 53 µM
Leishmania donovani [7]
  IC50: 4.1 µM
Leishmania donovani [9]
  IC50: 4.2 µM
Leishmania donovani [10]
  IC50: 5 µM

## C[C@@H]1[C@H](O)[C@@H](C)/C=C/C=C/C=C/C=C/C=C/C=C/C=C/[C@H](O[C@@H]2O[C@H](C)[C@@H](O)[C@H](N)[C@@H]2O)C[C@@H]2O[C@](O)(C[C@@H](O)C[C@@H](O)[C@H](O)CC[C@@H](O)C[C@@H](O)CC(=O)O[C@H]1C)C[C@H](O)[C@H]2C(=O)O [AMPHOTERICIN B]
[2]
  selectivity ratio: 119
[3]
  selectivity ratio: 77.9
[4]
  selectivity ratio: 145
[5]
  selectivity ratio: 82.2
[6]
  IC50: 7.4 µM
RAW264.7
  IC50: 12 µM
Leishmania donovani [7]
  IC50: 0.062 µM
Leishmania donovani [8]
  IC50: 0.051 µM
Leishmania donovani [9]
  IC50: 0.095 µM
Leishmania donovani [10]
  IC50: 0.09 µM

## COc1ccc(-c2cc(=O)c3c(O)cc(O)cc3o2)cc1-c1c(O)cc(O)c2c(=O)cc(-c3ccc(O)cc3)oc12 [BILOBETIN]
Leishmania donovani [12]
  IC50: 2.7 µM

## N#Cc1cc(CN(CCOCCOc2ccc(-c3cc(=O)c4ccccc4o3)cc2)CCOCCOc2ccc(-c3cc(=O)c4ccccc4o3)cc2)ccn1
[2]
  selectivity ratio: > 12.1
[6]
  IC50: > 92 µM
Leishmania donovani [7]
  IC50: 7.6 µM
Leishmania donovani [9]
  IC50: > 50 µM
Leishmania donovani [10]
  IC50: 1.1 µM

## O=c1cc(-c2ccc(OCCOCCN(CCOCCOc3ccc(-c4cc(=O)c5ccccc5o4)cc3)Cc3ccncc3Br)cc2)oc2ccccc12
[2]
  selectivity ratio: > 13.1
[6]
  IC50: > 100 µM
Leishmania donovani [7]
  IC50: > 7.6 µM
Leishmania donovani [9]
  IC50: > 50 µM
Leishmania donovani [10]
  IC50: 0.65 µM

## sodium stibogluconate
Leishmania donovani [11]
  Ratio IC50: 11

## COc1ccc(-c2cc(=O)c3c(O)cc(O)c(-c4cc(-c5cc(=O)c6c(O)cc(O)cc6o5)ccc4OC)c3o2)cc1 [ISOGINKGETIN]
[13]
  selectivity ratio: 5.8
L6
  IC50: 11 µM
Leishmania donovani [12]
  IC50: 1.9 µM

## O=c1c(OCCOCCN(CCOCCOc2c(-c3ccccc3)oc3ccccc3c2=O)Cc2ccncc2)c(-c2ccccc2)oc2ccccc12
[2]
  selectivity ratio: > 10.6
[6]
  IC50: > 33 µM
Leishmania donovani [7]
  IC50: 3.1 µM
Leishmania donovani [9]
  IC50: 3.1 µM
Leishmania donovani [10]
  IC50: 2.5 µM
